In paper PMC11040699 (JACS Au, 2024):
“Also recorded” adds a separate entry of the source. Residues, ends and D or L forms follow the SMILES beside them. No end group written: not given here. *: point of attachment. Acetyl(9-fluorenyl) = O=C(CC1c2ccccc2-c2ccccc21)*

Key:
[1] = target: T1, recombinant mouse α-Klotho (mKlotho) (Mus musculus, UniProt O35082); test: Competition binding assay with BLI against immobilized Pep-10-Biotin, mKlotho
T1 sequence (O35082 35-960): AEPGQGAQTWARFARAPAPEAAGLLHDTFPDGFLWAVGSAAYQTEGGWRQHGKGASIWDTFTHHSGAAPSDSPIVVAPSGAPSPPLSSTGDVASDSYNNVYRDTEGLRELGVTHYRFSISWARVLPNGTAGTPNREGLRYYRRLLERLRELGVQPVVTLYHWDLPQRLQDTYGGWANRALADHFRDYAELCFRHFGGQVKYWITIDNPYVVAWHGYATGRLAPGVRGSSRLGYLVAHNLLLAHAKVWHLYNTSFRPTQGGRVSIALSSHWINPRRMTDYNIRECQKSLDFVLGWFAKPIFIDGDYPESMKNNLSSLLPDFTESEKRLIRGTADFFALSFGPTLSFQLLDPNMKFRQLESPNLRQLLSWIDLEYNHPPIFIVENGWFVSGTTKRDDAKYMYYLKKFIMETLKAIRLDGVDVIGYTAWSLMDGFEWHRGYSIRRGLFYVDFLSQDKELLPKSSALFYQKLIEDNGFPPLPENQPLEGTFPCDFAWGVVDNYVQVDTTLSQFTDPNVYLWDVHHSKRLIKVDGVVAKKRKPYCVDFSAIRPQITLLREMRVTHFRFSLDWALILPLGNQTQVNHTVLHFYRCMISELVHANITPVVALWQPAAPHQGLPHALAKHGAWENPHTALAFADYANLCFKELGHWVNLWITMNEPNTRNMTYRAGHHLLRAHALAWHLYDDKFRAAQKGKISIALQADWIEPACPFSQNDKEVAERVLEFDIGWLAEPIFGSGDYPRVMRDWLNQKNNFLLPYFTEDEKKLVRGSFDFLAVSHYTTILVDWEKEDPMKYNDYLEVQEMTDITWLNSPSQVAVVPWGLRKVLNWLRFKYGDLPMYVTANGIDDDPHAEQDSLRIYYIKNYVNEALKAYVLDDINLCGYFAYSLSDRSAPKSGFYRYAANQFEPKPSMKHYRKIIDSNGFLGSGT

[2] = system: endogenous hKlotho in HK-2 cell lysate; test: Pull-down assay from HK-2 cell lysate; assay type: binding, human; conditions: for selectivity of pull-down by silver stain, HK-2 cell lysate: silver stain of eluents
Procedure, shortened: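 HK-2 cells (Keratinocyte SFM with bovine pituitary extract and EGF; 37 °C, 5% CO2) were scraped and lysed in RIPA with protease inhibitors; 20% kept as input. 200 μg lysate: unlabelled competitor preincubated 15 min, then biotinylated probe 30 min RT. Streptavidin magnetic beads 20 min, PBS washes, 8 M urea elution 30 min. SDS-PAGE, then silver stain or KM2076 western (1:1000, 4 °C overnight; HRP anti-rat; chemiluminescence). Bands quantified by densitometry.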

[3] = target: recombinant mouse α-Klotho (mouse) (UniProt O35082); test: BLI
Target sequence in this assay (O35082 35-1014): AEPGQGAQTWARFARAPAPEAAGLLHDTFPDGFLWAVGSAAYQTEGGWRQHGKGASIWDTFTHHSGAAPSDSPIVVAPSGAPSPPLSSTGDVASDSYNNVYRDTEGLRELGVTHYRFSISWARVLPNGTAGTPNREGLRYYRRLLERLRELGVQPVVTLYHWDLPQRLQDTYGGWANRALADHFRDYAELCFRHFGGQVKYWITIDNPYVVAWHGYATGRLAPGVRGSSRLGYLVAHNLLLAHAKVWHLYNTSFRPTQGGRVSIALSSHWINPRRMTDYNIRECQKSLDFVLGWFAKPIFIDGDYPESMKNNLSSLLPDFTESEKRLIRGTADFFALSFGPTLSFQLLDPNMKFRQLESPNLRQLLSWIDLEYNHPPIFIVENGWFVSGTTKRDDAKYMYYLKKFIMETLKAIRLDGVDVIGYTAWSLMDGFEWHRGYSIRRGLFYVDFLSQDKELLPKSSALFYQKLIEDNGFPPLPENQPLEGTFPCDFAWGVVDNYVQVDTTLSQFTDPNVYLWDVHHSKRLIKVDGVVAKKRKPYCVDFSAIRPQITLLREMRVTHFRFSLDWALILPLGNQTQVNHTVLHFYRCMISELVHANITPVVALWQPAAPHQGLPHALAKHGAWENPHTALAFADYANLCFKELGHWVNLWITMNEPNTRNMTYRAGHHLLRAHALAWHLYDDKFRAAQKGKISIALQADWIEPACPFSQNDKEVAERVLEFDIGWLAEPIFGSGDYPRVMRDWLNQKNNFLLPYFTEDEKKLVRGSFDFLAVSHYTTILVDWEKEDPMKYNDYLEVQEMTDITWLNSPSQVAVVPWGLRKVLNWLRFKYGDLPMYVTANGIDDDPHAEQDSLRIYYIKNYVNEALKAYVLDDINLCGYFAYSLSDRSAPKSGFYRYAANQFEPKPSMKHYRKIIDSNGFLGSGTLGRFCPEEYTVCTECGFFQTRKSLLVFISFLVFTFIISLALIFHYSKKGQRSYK

[4] = target: recombinant mouse α-Klotho (mouse) (UniProt O35082); test: affinity selection-mass spectrometry
[5] = target: recombinant human α-Klotho (human) (UniProt Q9UEF7); test: BLI
recombinant human α-Klotho (human), sequence (Q9UEF7 34-1012): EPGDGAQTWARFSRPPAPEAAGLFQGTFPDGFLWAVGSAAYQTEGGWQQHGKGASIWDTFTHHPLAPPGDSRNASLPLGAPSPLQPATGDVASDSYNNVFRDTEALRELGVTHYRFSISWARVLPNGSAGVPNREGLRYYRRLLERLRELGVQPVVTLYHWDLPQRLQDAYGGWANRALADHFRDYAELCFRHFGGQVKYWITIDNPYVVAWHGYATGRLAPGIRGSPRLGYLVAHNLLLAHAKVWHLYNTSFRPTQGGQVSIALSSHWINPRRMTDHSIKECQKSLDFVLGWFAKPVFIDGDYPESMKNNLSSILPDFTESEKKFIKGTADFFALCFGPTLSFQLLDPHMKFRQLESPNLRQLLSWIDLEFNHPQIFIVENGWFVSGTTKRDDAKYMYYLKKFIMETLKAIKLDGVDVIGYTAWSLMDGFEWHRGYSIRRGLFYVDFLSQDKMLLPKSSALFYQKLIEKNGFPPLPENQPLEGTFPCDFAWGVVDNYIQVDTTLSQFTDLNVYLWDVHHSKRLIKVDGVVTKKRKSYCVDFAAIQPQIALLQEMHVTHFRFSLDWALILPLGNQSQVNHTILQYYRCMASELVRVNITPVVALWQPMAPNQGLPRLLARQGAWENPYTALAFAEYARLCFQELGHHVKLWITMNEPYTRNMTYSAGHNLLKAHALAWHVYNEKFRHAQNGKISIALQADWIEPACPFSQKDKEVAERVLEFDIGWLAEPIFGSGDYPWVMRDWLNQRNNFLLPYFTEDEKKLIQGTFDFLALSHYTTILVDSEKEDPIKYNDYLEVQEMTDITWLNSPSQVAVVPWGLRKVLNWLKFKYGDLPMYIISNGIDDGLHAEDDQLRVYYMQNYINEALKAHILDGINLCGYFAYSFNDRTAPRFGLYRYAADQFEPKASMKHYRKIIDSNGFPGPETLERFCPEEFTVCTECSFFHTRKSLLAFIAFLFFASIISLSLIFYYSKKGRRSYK

Kd [3] | Molecule | further results
19 nM | fluorenyl-ASDPLGVVRGRA [K12] | –
15 nM | fluorenyl-PMASDPLGVVRARARM [K1 P12A] | –
5900 nM | PMASDPLGVVRPRARM [Pep-10] | –

More lines, now with the values behind:

Molecule | Kd [3] | further results
CSCC[C@H](NC(=O)[C@H](CCCNC(=N)N)NC(=O)[C@H](C)NC(=O)[C@H](CCCNC(=N)N)NC(=O)[C@@H]1CCCN1C(=O)[C@H](CCCNC(=N)N)NC(=O)[C@@H](NC(=O)[C@@H](NC(=O)CNC(=O)[C@H](CC(C)C)NC(=O)[C@@H]1CCCN1C(=O)[C@H](CC(=O)O)NC(=O)[C@H](CO)NC(=O)[C@H](C)NC(=O)[C@H](CCSC)NC(=O)[C@@H]1CCCN1C(=O)CC1c2ccccc2-c2ccccc21)C(C)C)C(C)C)C(N)=O [K1] ({Acetyl(9-fluorenyl)}-PMASDPLGVVRPRARM-NH2) | – | fold change of competition KD relative to Pep-10 [1]: 89 fold
Biotin-PEG4-PMASDPLGVVRPRAM [Pep-10-Biotin] | – | selectivity of pull-down by silver stain, HK-2 cell lysate ([2]; 50 nM of biotinylated peptides): not enriched; selectivity of pull-down by silver stain, HK-2 cell lysate ([2]; legend of Figure 4D, 200 nM printed, n = 2): not able to enrich Klotho; Klotho enrichment in pulled-down fraction, HK-2 cell lysate ([2]; western blot, probe at 2 μM, n = 2): minor enrichment; also recorded: moderately enriched
fluorenyl-PMASDPLGVVRPRARM [K1] | 66 nM | –
fluorenyl-ASDPLGVVRPRA [K4] | 139 nM | recovery yield [4]: 0.5%
fluorenyl-ASDPLGVVRGRAR (not fully specified (C-terminus)) [K17] | 9 nM | –
fibroblast growth factor 23 (ligand) YPNASPLLGSSWGGLIHLYTATARNSYHLQIHKNGHVDGAPHQTIYSALMIRSEDAGFVVITGVMSRRYLCMDFRGNIFGSHYFDPENCRFQHQTLENGYDVYHSPQYHFLVSLGRAKRAFLPGMNPPPYSQFLSRRNEIPLIHFNTPIPRRHTRSAEDDSERDPLNVLKPRARMTPAPASCSQELPSAEDNSPMASDPLGVVRGGRVNTHAGGTGPEGCRPFAKFI | – | Kd [5]: 151 nM
